Reference: ChEMBL document CHEMBL3272114, “Antimalarials. 10. Synthesis of 4-substituted primaquine analogues as candidate antimalarials” (J Med Chem, 1977)
Calls of active or inactive are those of the source. The rule behind the calls is not given here.

Tests used:
Plasmodium berghei [1] = assay: Antimalarial activity against Plasmodium berghei infected in mouse assessed as change in mean survival time at 160 mg/kg, sc by Rane test; type: functional; conditions: route subcutaneous
Outline: (§1)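 Mice were infected with P. berghei 3 days before drug. The compound was usually given subcutaneously in sesame or peanut oil at 20 to 640 mg/kg. Activity was read as the extension of mean survival time (ΔMST, days) of treated mice over infected controls.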

Plasmodium berghei [2] = assay: Antimalarial activity against Plasmodium berghei infected in mouse assessed as change in mean survival time at 80 mg/kg, sc by Rane test; type: functional; conditions: route subcutaneous; outline: as §1
Plasmodium berghei [3] = assay: Antimalarial activity against Plasmodium berghei infected in mouse assessed as change in mean survival time at 320 mg/kg, sc by Rane test; type: functional; conditions: route subcutaneous; outline: as §1
Plasmodium cynomolgi [4] = assay: Antimalarial activity against Plasmodium cynomolgi infected in rhesus monkey assessed as disease cure at 1 mg/kg administered daily for 7 days; type: functional, organism-based; parameters: dose 1 mg/kg
Outline: (§2)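 Rhesus monkeys infected with P. cynomolgi, dosed once daily for 7 days at each listed mg/kg level. Cures were recorded as the number of monkeys cured over the number treated.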

Plasmodium cynomolgi [5] = assay: Antimalarial activity against Plasmodium cynomolgi infected in rhesus monkey assessed as disease cure at 0.5 mg/kg administered daily for 7 days; type: functional, organism-based; parameters: dose 0.5 mg/kg; outline: as §2
Mus musculus [6] = assay: Toxicity in mouse infected with Plasmodium berghei assessed as animal death at 640 mg/kg, sc; type: organism-based; parameters: dose 640 mg/kg, route subcutaneous; conditions: in vivo
Plasmodium berghei [7] = assay: Antimalarial activity against Plasmodium berghei infected in mouse assessed as disease cure at 640 mg/kg, sc by Rane test; type: functional, organism-based; parameters: dose 640 mg/kg
Mus musculus [8] = assay: Toxicity in mouse infected with Plasmodium berghei assessed as animal death at 320 mg/kg, sc; type: organism-based; parameters: dose 320 mg/kg, route subcutaneous; conditions: in vivo
Plasmodium cynomolgi [9] = assay: Antimalarial activity against Plasmodium cynomolgi infected in rhesus monkey at 0.25 mg/kg administered daily for 7 days; type: functional, organism-based; parameters: dose 0.25 mg/kg; outline: as §2
Mus musculus [10] = assay: Toxicity in mouse infected with Plasmodium berghei assessed as animal death at 160 mg/kg, sc; type: organism-based; parameters: dose 160 mg/kg, route subcutaneous; conditions: in vivo
Plasmodium berghei [11] = assay: Antimalarial activity against Plasmodium berghei infected in mouse assessed as change in mean survival time at 40 mg/kg, sc by Rane test; type: functional; conditions: route subcutaneous; outline: as §1
Plasmodium cynomolgi [12] = assay: Antimalarial activity against Plasmodium cynomolgi infected in rhesus monkey at 1 mg/kg administered daily for 7 days; type: functional, organism-based; parameters: dose 1 mg/kg
Plasmodium berghei [13] = assay: Antimalarial activity against Plasmodium berghei infected in mouse assessed as disease cure at 160 mg/kg, sc by Rane test; type: functional, organism-based; parameters: dose 160 mg/kg
Plasmodium berghei [14] = assay: Antimalarial activity against Plasmodium berghei infected in mouse assessed as disease cure at 320 mg/kg, sc by Rane test; type: functional, organism-based; parameters: dose 320 mg/kg
Plasmodium berghei [15] = assay: Antimalarial activity against Plasmodium berghei infected in mouse assessed as change in mean survival time at 20 mg/kg, sc by Rane test; type: functional; conditions: route subcutaneous; outline: as §1
Plasmodium cynomolgi [16] = assay: Antimalarial activity against Plasmodium cynomolgi infected in rhesus monkey at 0.50 mg/kg administered daily for 7 days; type: functional, organism-based; parameters: dose 0.5 mg/kg
Plasmodium berghei [17] = assay: Antimalarial activity against Plasmodium berghei infected in mouse assessed as change in mean survival time at 640 mg/kg, sc by Rane test; type: functional; conditions: route subcutaneous; outline: as §1

| Structure (SMILES) | MST (Plasmodium berghei [1]) | MST (Plasmodium berghei [2]) | MST (Plasmodium berghei [3]) | Activity (Plasmodium cynomolgi [4]) | Activity (Plasmodium cynomolgi [5]) | Activity (Mus musculus [6]) | Activity (Plasmodium berghei [7]) | Activity (Mus musculus [8]) | Activity (Plasmodium cynomolgi [9]) | Activity (Mus musculus [10]) | MST (Plasmodium berghei [11]) | Activity (Plasmodium cynomolgi [12]) | Activity (Plasmodium berghei [13]) | Activity (Plasmodium berghei [14]) | MST (Plasmodium berghei [15]) | Activity (Plasmodium cynomolgi [16]) | MST (Plasmodium berghei [17]) |
| --- | --- | --- | --- | --- | --- | --- | --- | --- | --- | --- | --- | --- | --- | --- | --- | --- | --- |
| COc1cc(NC(C)CCCN)c2nccc(C)c2c1 (centres undefined) | 9 days | 5.5 days | 10.1 days | Active | Active | Toxic | Active | – | – | – | – | – | – | – | – | – | – |
| COc1cc(NC(C)CCCN)c2ncccc2c1 (centres undefined) [PRIMAQUINE] | – | 9.4 days | – | Active | – | Toxic | – | Toxic | inactive | Toxic | 5 days | – | – | – | – | – | – |
| COc1cc([N+](=O)[O-])c2nccc(Oc3ccc(Cl)cc3)c2c1 | – | 10.1 days | – | – | – | Non-toxic | Active | – | – | – | 6.1 days | inactive | Active | Active | 3.5 days | – | – |
| COc1cc(NCCCN)c2nccc(C)c2c1.Cl | 3.9 days | – | 5.5 days | – | – | Toxic | – | – | inactive | – | – | – | – | – | – | – | – |
| COc1cc(NC(C)CCCCN)c2nccc(C)c2c1.O=P(O)(O)O (centres undefined) | – | 10.4 days | – | Active | – | Non-toxic | Active | – | – | – | 7 days | – | Active | Active | 5.8 days | inactive | – |
| COc1cc(NC(C)CCCN)c2nccc(SC)c2c1 (centres undefined) | 3.5 days | 1.3 days | 6.7 days | – | – | – | inactive | – | – | – | 0.1 days | inactive | – | inactive | 0.1 days | – | 8.1 days |
